The text below walks through data of ChEMBL document CHEMBL3994613, “Diaryltriazenes as antibacterial agents against methicillin resistant Staphylococcus aureus (MRSA) and Mycobacterium smegmatis” (Eur J Med Chem, 2017).

Each structure is given as a SMILES string. Converted amounts (≈) assume the structure as drawn.

Data set [1] deals with Mycolicibacterium smegmatis. The data set is described as follows: Antimycobacterial activity against Mycobacterium smegmatis MC2 155 after 94 to 98 hrs by microdilution method. It is filed as functional. Particulars: str. MC2 155. Summed up: (§1)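 Microdilution in TSB broth. Inoculum from colonies grown 96 h on TSA, final 1×10^5 CFU/mL, aerobic 94–98 h at 37 °C, growth read on a plate reader, at least duplicate.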

Data set [2] concerns Mycolicibacterium smegmatis. The data set is described as follows: Bactericidal activity against Mycobacterium smegmatis MC2 155 after 96 hrs by microdilution method. It is filed as functional. The settings on record: str. MC2 155, 96 h. Summed up: as §1
A general note: Dilution methods test growth across graded concentrations, often in twofold steps.

Data set [3] has as its system Staphylococcus aureus. The data set is described as follows: Antibacterial activity against methicillin-resistant Staphylococcus aureus USA300 after 18 to 20 hrs by microdilution method. The data set is classed as functional. Summed up:
(§2)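 EUCAST broth microdilution in LB broth. Inoculum prepared by direct colony suspension from 20–24 h LB agar (E. coli DH10β) or 5% sheep blood BHI agar (MRSA USA300) growth. Final inoculum 2×10^4 CFU/mL, 18–20 h aerobic at 37 °C, growth read on a plate reader, at least duplicate.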

Data set [4] has as its system Staphylococcus aureus. The data set is described as follows: Bactericidal activity against methicillin-resistant Staphylococcus aureus USA300 after 18 to 20 hrs by microdilution method. It is filed as functional. In short, it runs like this: as §2
The subject of data set [5] is Escherichia coli. The data set is described as follows: Antibacterial activity against Escherichia coli DH10beta harboring pHuLUC3 after 18 to 20 hrs by microdilution method. It is filed as functional. Summed up: as §2
For data set [6], the system named is Escherichia coli. The data set is described as follows: Bactericidal activity against Escherichia coli DH10beta harboring pHuLUC3 after 18 to 20 hrs by microdilution method. It is filed as functional. Summed up: as §2
The subject of another data set is Saccharomyces cerevisiae. The data set is described as follows: Antibacterial activity against Saccharomyces cerevisiae after 18 to 20 hrs by microdilution method. In short, it runs like this: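 Microdilution in YEP broth against wild-type yeast grown on YEP agar. Final inoculum 1×10^5 CFU/mL. Read after 18–20 h aerobic incubation at 30 °C on plate reader, at least one duplicate.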

Data set [7] is described as follows: Solubility of the compound in water. The data set is classed as physicochemical. The settings on record: buffer.
The nature of data set [8]: Stability of the compound in water. Particulars: buffer. It is filed as physicochemical.
A short description of data set [9]: Stability of the compound in organic solvent. It is filed as physicochemical.
The nature of data set [10]: Stability of the compound in solid state. It is filed as physicochemical.
Data set [11] has as its system Mycolicibacterium smegmatis. The data set is described as follows: Antimycobacterial activity against Mycobacterium smegmatis MC2 155 after 3 days by broth macrodilution method. It is filed as functional. Particulars: str. MC2 155, 72 h.
For data set [12], the system named is Staphylococcus aureus. The data set is described as follows: Antibacterial activity against methicillin-resistant Staphylococcus aureus USA300 by broth microdilution method.

On to `O=C(c1ccncc1)N(/N=N/c1ccc([N+](=O)[O-])c(C(F)(F)F)c1)c1ccc([N+](=O)[O-])c(C(F)(F)F)c1`, for which the MIC in [1] was 64 µg/mL (≈ 121 µM); against Staphylococcus aureus [3], 2 µg/mL (≈ 3.79 µM); against Escherichia coli [5] it was 32 µg/mL (≈ 60.6 µM); in the data set with Saccharomyces cerevisiae it was over 128 µg/mL. Besides, the values for the MBC (in data set [2]; in the data set with Staphylococcus aureus [4]; in the data set on Escherichia coli [6]) were over 128 µg/mL, 2 µg/mL (≈ 3.79 µM) and 32 µg/mL (≈ 60.6 µM), respectively.
Turning to `CCOC(=O)/C=C/[N+](CC)(CC)CC.O=[N+]([O-])c1ccc(/N=N/[N-]c2ccc([N+](=O)[O-])cc2C(F)(F)F)c(C(F)(F)F)c1`, the solubility result in data set [7] is “Soluble”. Besides, the Stability entry in [8], in data set [9] and in data set [10] was “Stable” in each case.
For `O=C(c1ccncc1)N(/N=N/c1ccc([N+](=O)[O-])cc1Cl)c1ccc([N+](=O)[O-])cc1Cl`, the MIC was 128 µg/mL (≈ 278 µM) in [1], 16 µg/mL (≈ 34.7 µM) with Staphylococcus aureus [3], 16 µg/mL (≈ 34.7 µM) in the data set on Escherichia coli [5] and over 128 µg/mL in the data set on Saccharomyces cerevisiae. In addition, the MBC was over 128 µg/mL in [2], 16 µg/mL (≈ 34.7 µM) against Staphylococcus aureus [4] and 16 µg/mL (≈ 34.7 µM) in the data set with Escherichia coli [6].
For the compound `O=C(c1ccncc1)N(/N=N/c1ccc([N+](=O)[O-])cc1Br)c1ccc([N+](=O)[O-])cc1Br`, the MIC in [1] is 128 µg/mL (≈ 233 µM); with Staphylococcus aureus [3], 32 µg/mL (≈ 58.2 µM); against Escherichia coli [5] it was 32 µg/mL (≈ 58.2 µM); against Saccharomyces cerevisiae, over 128 µg/mL. Besides, the MBC in data set [2] is over 128 µg/mL; in the data set with Staphylococcus aureus [4], 32 µg/mL (≈ 58.2 µM); in the data set on Escherichia coli [6], 32 µg/mL (≈ 58.2 µM).
In the case of `CC[N+](/C=C/C(=O)OC)(CC)CC.O=[N+]([O-])c1ccc(/N=N/[N-]c2ccc([N+](=O)[O-])cc2C(F)(F)F)c(C(F)(F)F)c1`, in data set [7], the solubility entry is reported as “Soluble”. Besides, the Stability entry in data set [8], in data set [9] and in data set [10] was “Stable” in each case.
`CCN(CC)CC.O=[N+]([O-])c1ccc(/N=N/Nc2ccc([N+](=O)[O-])cc2C(F)(F)F)c(C(F)(F)F)c1`: the solubility entry in [7] was “Soluble”. The Stability entry in data set [8], in data set [9] and in data set [10] was “Stable” in each case.
In data set [11], `CC1(C)S[C@@H]2[C@H](NC(=O)[C@H](N)c3ccc(O)cc3)C(=O)N2[C@H]1C(=O)O` [AMOXICILLIN] returned an MIC of 8 to 16 µg/mL (≈ 21.9 to 43.8 µM).
Consider `CC1(C)S[C@@H]2[C@H](NC(=O)[C@H](N)c3ccccc3)C(=O)N2[C@H]1C(=O)O` [AMPICILLIN], for which, in data set [11], the MIC worked out at 128 µg/mL (≈ 366 µM).
Still for that read-out and setting: the result for `CC1(C)S[C@@H]2[C@H](NC(=O)C(C(=O)O)c3ccccc3)C(=O)N2[C@H]1C(=O)O` (stereo partly drawn) [CARBENICILLIN] reads 512 µg/mL (≈ 1350 µM); that for `CO[C@@]1(NC(=O)Cc2cccs2)C(=O)N2C(C(=O)O)=C(COC(N)=O)CS[C@@H]21` [CEFOXITIN], 2 to 4 µg/mL (≈ 4.68 to 9.36 µM).
Same read-out and setting: the result for `CO/N=C(\C(=O)N[C@@H]1C(=O)N2C(C(=O)O)=C(CSc3nc(=O)c(O)nn3C)CS[C@H]12)c1csc(N)n1` [CEFTRIAXONE] reads 32 µg/mL (≈ 57.7 µM).
`O=C(N[C@H](CO)[C@H](O)c1ccc([N+](=O)[O-])cc1)C(Cl)Cl` [CHLORAMPHENICOL] gave an MIC against Staphylococcus aureus [12] of 4 to 32 µg/mL (≈ 12.4 to 99 µM).
Turning to `O=C(O)c1cn(C2CC2)c2cc(N3CCNCC3)c(F)cc2c1=O` [CIPROFLOXACIN], the MIC with Staphylococcus aureus [12] lay in the range of 0.125 to 64 µg/mL (≈ 0.377 to 193 µM).
Turning to `CCC[C@@H]1C[C@@H](C(=O)N[C@@H]([C@H]2O[C@H](SC)[C@H](O)[C@@H](O)[C@H]2O)[C@H](C)Cl)N(C)C1` [CLINDAMYCIN], in the data set on Staphylococcus aureus [12], the MIC lay within 0.125 to 64 µg/mL (≈ 0.294 to 151 µM).
Compound `N[C@@H]1CONC1=O` [CYCLOSERINE] registered an MIC in data set [11] of 105 µg/mL (≈ 1030 µM).
In the data set with Staphylococcus aureus [12], `CC[C@H]1OC(=O)[C@H](C)[C@@H](O[C@H]2C[C@@](C)(OC)[C@@H](O)[C@H](C)O2)[C@H](C)[C@@H](O[C@@H]2O[C@H](C)C[C@H](N(C)C)[C@H]2O)[C@](C)(O)C[C@@H](C)C(=O)[C@H](C)[C@@H](O)[C@]1(C)O` [ERYTHROMYCIN] had an MIC of 8 to 64 µg/mL (≈ 10.9 to 87.2 µM).
In the data set with Staphylococcus aureus [12], `COc1c(N2CCNC(C)C2)c(F)cc2c(=O)c(C(=O)O)cn(C3CC3)c12` (stereo not drawn) [GATIFLOXACIN] came in with an MIC of 0.5 to 4 µg/mL (≈ 1.33 to 10.7 µM).
Take `NC[C@H]1O[C@H](O[C@H]2[C@H](O)[C@@H](O[C@H]3O[C@H](CO)[C@@H](O)[C@H](N)[C@H]3O)[C@H](N)C[C@@H]2N)[C@H](O)[C@@H](O)[C@@H]1O` [KANAMYCIN]: the MIC in the data set on Staphylococcus aureus [12] is over 64 µg/mL.
In the case of `C[C@H]1COc2c(N3CCN(C)CC3)c(F)cc3c(=O)c(C(=O)O)cn1c23.C[C@H]1COc2c(N3CCN(C)CC3)c(F)cc3c(=O)c(C(=O)O)cn1c23.O` [LEVOFLOXACIN], in the data set on Staphylococcus aureus [12], the MIC was in the range of 0.25 to 32 µg/mL.
In the case of `CC(=O)NC[C@H]1CN(c2ccc(N3CCOCC3)c(F)c2)C(=O)O1` [LINEZOLID], the MIC against Staphylococcus aureus [12] lay in the range of 2 to 4 µg/mL (≈ 5.93 to 11.9 µM).
On the same count and under the same terms, to `C/C(=C\C(=O)OCCCCCCCCC(=O)O)C[C@@H]1OC[C@H](C[C@@H]2O[C@H]2[C@@H](C)[C@H](C)O)[C@@H](O)[C@H]1O` [MUPIROCIN] belongs 0.5 to 64 µg/mL (≈ 0.999 to 128 µM).
Take `Cc1onc(-c2ccccc2)c1C(=O)N[C@@H]1C(=O)N2[C@@H]1SC(C)(C)[C@@H]2C(=O)O` [OXACILLIN]: the MIC with Staphylococcus aureus [12] is 16 to 32 µg/mL (≈ 39.9 to 79.7 µM); in [11], 32 µg/mL (≈ 79.7 µM).
For `NC[C@H]1O[C@H](O[C@H]2[C@H](O)[C@@H](O[C@H]3O[C@H](CO)[C@@H](O)[C@H](N)[C@H]3O)[C@H](N)C[C@@H]2N)[C@H](N)C[C@@H]1O` [TOBRAMYCIN], the MIC in the data set on Staphylococcus aureus [12] lay in the range of 0.5 to 2 µg/mL (≈ 1.07 to 4.28 µM).
On to `CN[C@H](CC(C)C)C(=O)N[C@H]1C(=O)N[C@@H](CC(N)=O)C(=O)N[C@H]2C(=O)N[C@H]3C(=O)N[C@H](C(=O)N[C@H](C(=O)O)c4cc(O)cc(O)c4-c4cc3ccc4O)[C@H](O)c3ccc(c(Cl)c3)Oc3cc2cc(c3O[C@@H]2O[C@H](CO)[C@@H](O)[C@H](O)[C@H]2O[C@H]2C[C@](C)(N)[C@H](O)[C@H](C)O2)Oc2ccc(cc2Cl)[C@H]1O` [VANCOMYCIN], for which the values for the MIC (in the data set on Staphylococcus aureus [12]; in [11]) were 0.25 to 2 µg/mL (≈ 0.173 to 1.38 µM) and 45 µg/mL (≈ 31.1 µM), respectively.

As a reminder, the MBC is the lowest tested concentration that kills the bacteria rather than only halting them. Low readings indicate more potent killing, high ones less potent killing.
